Data reported in ChEMBL document CHEMBL1132767, “Design and synthesis of piperidinyl piperidine analogues as potent and selective M2 muscarinic receptor antagonists” (Bioorg Med Chem Lett, 2000).
pKi: −log10 of the molar value.

Experiments:
[1] = target: T1, Muscarinic acetylcholine receptor M2 (Homo sapiens, UniProt P08172); experiment: Binding affinity against Muscarinic acetylcholine receptor M2 stably expressed in CHO-K1 cells.; assay type: cell-based
T1 sequence (P08172 whole entry): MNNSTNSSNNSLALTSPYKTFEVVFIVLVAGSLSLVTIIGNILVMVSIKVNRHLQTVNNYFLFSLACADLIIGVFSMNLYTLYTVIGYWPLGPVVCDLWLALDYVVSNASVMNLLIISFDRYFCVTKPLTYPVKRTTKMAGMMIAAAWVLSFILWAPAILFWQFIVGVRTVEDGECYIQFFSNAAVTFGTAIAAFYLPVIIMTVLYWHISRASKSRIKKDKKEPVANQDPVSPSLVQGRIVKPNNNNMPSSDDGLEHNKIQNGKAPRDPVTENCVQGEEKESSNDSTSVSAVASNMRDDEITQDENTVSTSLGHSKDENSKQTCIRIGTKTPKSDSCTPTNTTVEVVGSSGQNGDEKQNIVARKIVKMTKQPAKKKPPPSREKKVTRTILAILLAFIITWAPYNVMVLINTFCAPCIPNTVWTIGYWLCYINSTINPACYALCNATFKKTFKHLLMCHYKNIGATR
Method in brief: (§1)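 Competition binding against 180 pM [³H]QNB in 10 mM potassium phosphate buffer, pH 7.4, containing 1% DMSO and 0.4% methylcellulose. Incubated 120 min at room temperature to equilibrium. Bound and free label separated by filtration. Nonspecific binding defined with 0.5 mM atropine. Protein adjusted to give 700–1500 cpm specific binding. [³H]QNB Kd for each subtype from saturation binding over 5–2500 pM.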

[2] = target: Muscarinic acetylcholine receptors; M1 & M2 (Homo sapiens) (UniProt P11229+P08172); experiment: Binding affinity towards M1 receptor compared to M2 receptor.; assay type: protein assay
[3] = target: Muscarinic acetylcholine receptors; M2 & M3 (Homo sapiens) (UniProt P20309+P08172); experiment: Binding affinity towards M3 receptor compared to M2 receptor.; assay type: protein assay
[4] = target: T2, Muscarinic acetylcholine receptor M1 (Homo sapiens, UniProt P11229); experiment: Binding affinity against Muscarinic acetylcholine receptor M1 expressed in CHO-K1 cells; assay type: cell-based; method in brief: as §1
T2 sequence (P11229 whole entry): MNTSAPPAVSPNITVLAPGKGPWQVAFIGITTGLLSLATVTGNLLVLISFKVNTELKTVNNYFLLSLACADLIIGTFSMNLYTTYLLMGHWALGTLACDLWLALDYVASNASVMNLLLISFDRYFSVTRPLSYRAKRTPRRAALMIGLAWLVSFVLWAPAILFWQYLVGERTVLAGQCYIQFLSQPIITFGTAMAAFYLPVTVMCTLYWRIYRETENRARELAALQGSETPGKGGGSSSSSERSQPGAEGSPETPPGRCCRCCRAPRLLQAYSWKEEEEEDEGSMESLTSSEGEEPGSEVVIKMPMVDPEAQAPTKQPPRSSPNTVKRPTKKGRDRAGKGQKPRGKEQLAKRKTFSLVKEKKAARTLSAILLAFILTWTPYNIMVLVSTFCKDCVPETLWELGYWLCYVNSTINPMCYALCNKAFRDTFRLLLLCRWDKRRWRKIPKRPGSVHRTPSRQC

[5] = target: Muscarinic acetylcholine receptor M3 (Homo sapiens, UniProt P20309); experiment: Binding affinity against Muscarinic acetylcholine receptor M3 expressed in CHO-K1 cells; assay type: cell-based; method in brief: as §1
Sequence of Muscarinic acetylcholine receptor M3 (P20309 whole entry): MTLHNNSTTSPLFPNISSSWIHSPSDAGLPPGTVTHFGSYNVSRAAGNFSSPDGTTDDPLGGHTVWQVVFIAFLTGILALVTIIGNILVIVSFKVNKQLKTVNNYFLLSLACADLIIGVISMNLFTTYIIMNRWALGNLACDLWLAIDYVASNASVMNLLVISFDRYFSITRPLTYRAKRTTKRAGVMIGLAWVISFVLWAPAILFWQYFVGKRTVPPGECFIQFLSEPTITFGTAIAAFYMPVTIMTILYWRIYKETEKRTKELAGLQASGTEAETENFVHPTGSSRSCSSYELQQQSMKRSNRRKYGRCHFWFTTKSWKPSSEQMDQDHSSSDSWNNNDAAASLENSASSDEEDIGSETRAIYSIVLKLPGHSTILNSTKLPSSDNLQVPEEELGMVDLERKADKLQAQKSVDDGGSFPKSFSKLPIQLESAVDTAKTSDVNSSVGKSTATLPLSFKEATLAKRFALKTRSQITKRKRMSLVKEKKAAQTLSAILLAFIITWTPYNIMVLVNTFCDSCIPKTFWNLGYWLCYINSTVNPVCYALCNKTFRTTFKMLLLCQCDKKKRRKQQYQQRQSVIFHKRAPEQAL

Sequence of Muscarinic acetylcholine receptors; M2 & M3 (Homo sapiens) (P20309 whole entry, looked up, one chain of several): as the sequence (P20309 whole entry) above

| Compound | pKi [1] | Selectivity [2] | Selectivity [3] | pKi [4] | pKi [5] |
| --- | --- | --- | --- | --- | --- |
| C=C(c1ccc(S(=O)(=O)c2ccc(OC)cc2)cc1)C1CCN(C2CCN(C(=O)OCCC)CC2)CC1 | 9.23 | 69 | 40 | – | – |
| C=C(c1ccc(S(=O)(=O)c2ccc(OC)cc2)cc1)C1CCN(C2CCNCC2)CC1 | 8.94 | 8 | 3 | 8.04 | 8.47 |
| C=C(c1ccc(S(=O)(=O)c2ccc(OC)cc2)cc1)C1CCN(C2CCN(S(=O)(=O)Cc3ccccc3)CC2)CC1 | 8.84 | 23 | 54 | – | – |
| C=C(c1ccc(S(=O)(=O)c2ccc(OC)cc2)cc1)C1CCN(C2CCN(C(=O)OCc3ccccc3)CC2)CC1 | 9.35 | 24 | – | – | – |
| C=C(c1ccc(S(=O)(=O)c2ccc(OC)cc2)cc1)C1CCN(C2CCN(S(=O)(=O)CC)CC2)CC1 | 9.34 | 162 | 382 | – | – |
| C=C(c1ccc(S(=O)(=O)c2ccc(OC)cc2)cc1)C1CCN(C2CCN(C(=O)CC)CC2)CC1 | 8.42 | 16 | 13 | – | – |
| C=C(c1ccc(S(=O)(=O)c2ccc(OC)cc2)cc1)C1CCN(C2CCN(C(=O)OC(C)C)CC2)CC1 | 9.39 | 36 | – | – | – |
| C=C(c1ccc(S(=O)(=O)c2ccc(OC)cc2)cc1)C1CCN(C2CCN(C(=O)Cc3ccccc3)CC2)CC1 | 8.52 | 32 | 48 | – | – |
| C=C(c1ccc(S(=O)(=O)c2ccc(OC)cc2)cc1)C1CCN(C2CCN(C(=O)C(C)C)CC2)CC1 | 8.66 | 53 | 40 | – | – |
| C=C(c1ccc(S(=O)(=O)c2ccc(OC)cc2)cc1)C1CCN(C2CCN(C(=O)OC)CC2)CC1 | 9.00 | 61 | 55 | – | – |
| C=C(c1ccc(S(=O)(=O)c2ccc(OC)cc2)cc1)C1CCN(C2CCCCC2)CC1 | – | 16 | 3 | – | – |

More lines, in order of rising pKi [1], values ahead:

| pKi [1] | Selectivity [2] | Selectivity [3] | pKi [4] | pKi [5] | Compound |
| --- | --- | --- | --- | --- | --- |
| 9.42 | 150 | 405 | – | – | C=C(c1ccc(S(=O)(=O)c2ccc(OC)cc2)cc1)C1CCN(C2CCN(S(=O)(=O)CCCC)CC2)CC1 |
| 9.42 | 111 | 324 | 7.38 | 6.92 | C=C(c1ccc(S(=O)(=O)c2ccc(OC)cc2)cc1)C1CCN(C2CCN(C(=O)CCC)CC2)CC1 |
| 9.44 | 104 | 558 | – | – | C=C(c1ccc(S(=O)(=O)c2ccc(OC)cc2)cc1)C1CCN(C2CCN(S(=O)(=O)c3ccccc3)CC2)CC1 |
| 9.46 | 28 | – | – | – | C=C(c1ccc(S(=O)(=O)c2ccc(OC)cc2)cc1)C1CCN(C2CCN(C(=O)OCCCC)CC2)CC1 |
| 9.52 | 35 | – | – | – | C=C(c1ccc(S(=O)(=O)c2ccc(OC)cc2)cc1)C1CCN(C2CCN(C(=O)OCC(C)C)CC2)CC1 |
| 9.54 | 89 | 35 | 7.59 | 8.00 | C=C(c1ccc(S(=O)(=O)c2ccc(OC)cc2)cc1)C1CCN(C2CCN(S(=O)(=O)CCC)CC2)CC1 |
| 9.59 | 262 | 260 | – | – | C=C(c1ccc(S(=O)(=O)c2ccc(OC)cc2)cc1)C1CCN(C2CCN(C(=O)C3CC3)CC2)CC1 |
| 9.80 | 198 | 440 | – | – | C=C(c1ccc(S(=O)(=O)c2ccc(OC)cc2)cc1)C1CCN(C2CCN(S(=O)(=O)C(C)C)CC2)CC1 |
| 9.96 | 59 | 34 | 8.19 | 8.43 | C=C(c1ccc(S(=O)(=O)c2ccc(OC)cc2)cc1)C1CCN(C2CCN(C(=O)OCC)CC2)CC1 |
